According to ChEMBL document CHEMBL2150951, “Studies on the antimicrobial properties of N-acylated ciprofloxacins” (2012):
Values after ≈ are worked out from the molar mass of the structure shown. Active and inactive are the calls of the source. No cut-off for these calls is given here.

Key:
[1] = system: Staphylococcus aureus; experiment: Antibacterial activity against methicillin-resistant Staphylococcus aureus isolate CBD 635 at 50 ug per disc by Kirby-Bauer disc diffusion assay; type: functional; details: read-out: DIZ
Method in brief: (§1)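 Kirby-Bauer disk diffusion with 50 µg compound per 6 mm paper disk. Organisms were grown and plated by an earlier method. The zone-of-inhibition diameter was recorded to the nearest mm and averaged over three independent experiments. No zone was reported as 6 mm, the disk diameter.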

[2] = Antibacterial activity against Bartonella henselae ATCC 49882 after 7 days by agar dilution method; type: functional, Bartonella henselae str. Houston-1; details: ATCC 49882, 168 h
Method in brief: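 Agar dilution on chocolate agar containing compound at 10.0, 1.0 and 0.1 µg/ml, with 2-fold steps at and below 1.0 µg/ml for compounds active there. Controls were DMSO-only and drug-free plates. 25 µl of a McFarland 2.0 suspension in heart infusion broth was spotted and incubated 7 days at 37 °C in 5% CO2. Growth was scored +/− on duplicate plates; triplicate results were averaged.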

[3] = system: Staphylococcus aureus; experiment: Antibacterial activity against methicillin-resistant Staphylococcus aureus isolate CBD 635; type: functional
Method in brief: (§2)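 MIC against S. aureus strains was run by an earlier published procedure, tested in triplicate. Values were averaged and expressed as µg/ml of compound.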

[4] = system: Staphylococcus aureus; experiment: Antibacterial activity against methicillin-susceptible Staphylococcus aureus SH1000; type: functional
Method in brief: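 MIC in µg/ml, tested in triplicate and averaged, with ciprofloxacin as positive control.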

[5] = system: Bartonella quintana; experiment: Antibacterial activity against Bartonella quintana ATCC VR358 at 20 ug per disc after 7 days by Kirby-Bauer disc diffusion assay; type: functional; details: ATCC VR358, 168 h, read-out: DIZ
Method in brief: (§3)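 Each paper disk was loaded with 20 µl of a 1 mg/ml solution, dried for 20 min and stored desiccated at 4 °C. Growth from 4-day plates was suspended in heart infusion broth to McFarland 2.0 and swabbed onto chocolate agar (heart infusion agar base with 5% bovine hemoglobin). Plates were incubated 1 week at 37 °C in 5% CO2. Zone diameter was read to the nearest mm, in triplicate and averaged.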

[6] = system: Bartonella elizabethae; experiment: Antibacterial activity against Bartonella elizabethae F9251 at 20 ug per disc after 7 days by Kirby-Bauer disc diffusion assay; type: functional; details: F9251, 168 h, read-out: DIZ; method in brief: as §3
[7] = Antibacterial activity against Bartonella henselae ATCC 49882 at 20 ug per disc after 7 days by Kirby-Bauer disc diffusion assay; type: functional, Bartonella henselae str. Houston-1; details: ATCC 49882, 168 h, read-out: DIZ; method in brief: as §3
[8] = system: Staphylococcus aureus; experiment: Antibacterial activity against methicillin-resistant Staphylococcus aureus ATCC 43300; type: functional; method in brief: as §2
[9] = system: Bacillus anthracis; experiment: Antibacterial activity against Bacillus anthracis sterne at 50 ug per disc by Kirby-Bauer disc diffusion assay; type: functional; details: read-out: DIZ; method in brief: as §1
[10] = system: Bartonella vinsonii; experiment: Antibacterial activity against Bartonella vinsonii ATCC VR152 at 20 ug per disc after 7 days by Kirby-Bauer disc diffusion assay; type: functional; details: ATCC VR152, 168 h, read-out: DIZ; method in brief: as §3
[11] = system: Escherichia coli; experiment: Antibacterial activity against Escherichia coli DH5alpha at 50 ug per disc by Kirby-Bauer disc diffusion assay; type: functional; details: DH5[alpha], read-out: DIZ
Method in brief: (§4)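 Disks carried 50 µg of compound. Zone diameter was measured to the nearest mm and averaged over three independent experiments. A value of 6 mm, the disk diameter, was recorded where no inhibition was seen.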

[12] = system: Enterococcus faecalis; experiment: Antibacterial activity against Enterococcus faecalis DS16 at 50 ug per disc by Kirby-Bauer disc diffusion assay; type: functional; details: read-out: DIZ; method in brief: as §4
[13] = system: Bartonella henselae; experiment: Antibacterial activity against Bartonella henselae infected in african green monkey Vero cells by immunofluorescence staining; type: functional
[14] = system: Staphylococcus aureus; experiment: Antibacterial activity against methicillin-susceptible Staphylococcus aureus SH1000 at 2.5 fold MIC by serial dilution method; type: functional
Method in brief: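 Tryptic soy agar contained compound at 1x, 1.5x, 2.0x or 2.5x the measured MSSA MIC. Cells from 1 ml of an overnight MSSA broth culture were pelleted, resuspended in 100 µl TSB and spread with glass beads. Inoculum cfu was counted by serial dilution onto drug-free agar. Total colonies from at least 3 replicates are reported; frequency is colonies divided by total inoculum.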

[15] = Antibacterial activity against Bartonella henselae Houston-1 infected in human HMEC1 cells assessed as intracellular bacterial load at 1 ug/mL incubated for 96 hrs followed by compound washout measured after 7 days relative to control; type: functional, Bartonella henselae str. Houston-1
Method in brief: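 HMEC-1 cells grown in MCDB131 with 10% FBS, EGF and hydrocortisone were infected with B. henselae Houston-1 at MOI 100 for 4 h. Extracellular bacteria were killed with gentamicin (200 µg/ml, 1 h), then compound was added at 0.1 or 1.0 µg/ml for 96 h. After washing, cells were lysed with 0.1% saponin and lysates plated on chocolate agar for 7 days. CFU are given as a percentage of the media-only control.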

[16] = system: Escherichia coli; experiment: Inhibition of Escherichia coli DNA gyrase-mediated formation of supercoiled form of pUC19 at 1 to 100 ug/mL by gel electrophoresis
Method in brief: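 Relaxed circular pUC19 was incubated with purified E. coli DNA gyrase and compound for 1 h at 37 °C. Relaxed and supercoiled DNA were resolved and quantified by gel electrophoresis.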

Row | Compound | zone of inhibition at 50 µg/disc [1] [mm] | MIC [2] [µg/mL] | MIC [3] [µg/mL] | MIC [4] [µg/mL] | zone of inhibition at 20 µg/disc [5] [mm] | zone of inhibition at 20 µg/disc [6] [mm] | zone of inhibition at 20 µg/disc [7] [mm] | MIC [8] [µg/mL] | zone of inhibition at 50 µg/disc [9] [mm] | zone of inhibition at 20 µg/disc [10] [mm] | zone of inhibition at 50 µg/disc [11] [mm] | zone of inhibition at 50 µg/disc [12] [mm] | MIC [13] [µg/mL] | CFU/ml [14] | Activity [15] | gyrase inhibition (active/inactive) [16]
1 | O=C(O)c1cn(C2CC2)c2cc(N3CCN(C(=O)c4ccccc4)CC3)c(F)cc2c1=O | 6 | 0.2 (≈ 0.459 µM) | > 100 | 25 (≈ 57.4 µM) | 7 | 13 | 21 | > 100 | 49 | 12 | 6 | 6 | – | – | – | –
2 | CCCCC(=O)N1CCN(c2cc3c(cc2F)c(=O)c(C(=O)O)cn3C2CC2)CC1 | 30 | 5 (≈ 12 µM) | > 100 | 7.5 (≈ 18.1 µM) | 35 | 35 | 38 | 1 (≈ 2.41 µM) | 80 | 57 | 47 | 39 | – | – | – | –
3 | CCC(CC)C(=O)N1CCN(c2cc3c(cc2F)c(=O)c(C(=O)O)cn3C2CC2)CC1 | 30 | 5 (≈ 11.6 µM) | > 100 | > 100 | 17 | 26 | 33 | 1 (≈ 2.33 µM) | 81 | 25 | 39 | 22 | – | – | – | –
4 | O=C(O)c1cn(C2CC2)c2cc(N3CCNCC3)c(F)cc2c1=O [CIPROFLOXACIN] | 6 | 0.5 (≈ 1.51 µM) | – | 10 (≈ 30.2 µM) | 6 | 58 | 56 | 15 (≈ 45.3 µM) | 42 | 58 | 43 | 31 | 15.2 (≈ 45.9 µM) | 551 | <=10% | –
5 | CC(C)(C)C(=O)N1CCN(c2cc3c(cc2F)c(=O)c(C(=O)O)cn3C2CC2)CC1 | 22 | – | > 100 | 7.5 (≈ 18.1 µM) | 33 | 36 | 40 | > 100 | 80 | 36 | 51 | 44 | – | – | – | Active
6 | CCCC(CCC)C(=O)N1CCN(c2cc3c(cc2F)c(=O)c(C(=O)O)cn3C2CC2)CC1 | 6 | 5 (≈ 10.9 µM) | > 100 | 10 (≈ 21.9 µM) | 6 | 6 | 14 | > 100 | 72 | 6 | 6 | 26 | – | – | – | –
7 | C[C@@H]1CN(c2c(F)c(N)c3c(=O)c(C(=O)O)cn(C4CC4)c3c2F)C[C@H](C)N1 [SPARFLOXACIN] | – | – | – | – | – | – | – | – | – | – | – | – | 6.4 (≈ 16.3 µM) | – | – | –
8 | CCCCCC(=O)N1CCN(c2cc3c(cc2F)c(=O)c(C(=O)O)cn3C2CC2)CC1 | 36 | 5 (≈ 11.6 µM) | > 100 | 20 (≈ 46.6 µM) | 30 | 30 | 31 | 25 (≈ 58.2 µM) | 77 | 21 | 30 | 38 | – | – | – | Active
9 | CCC(=O)N1CCN(c2cc3c(cc2F)c(=O)c(C(=O)O)cn3C2CC2)CC1 | 20 | 0.5 (≈ 1.29 µM) | > 100 | 40 (≈ 103 µM) | 58 | 57 | 56 | > 100 | 86 | 60 | 57 | 46 | – | 0 | <=10% | Active
